According to ChEMBL document CHEMBL3774312, “5-Substituted 3-isopropyl-7-[4-(2-pyridyl)benzyl]amino-1(2)H-pyrazolo[4,3-d]pyrimidines with anti-proliferative activity as potent and selective inhibitors of cyclin-dependent kinases” (Eur J Med Chem, 2016):
Activity calls are given as the source filed them. The rule behind the calls is not given here.

What was measured:
[1] = molecular target: Cyclin-dependent kinase 2/cyclin E1 (Homo sapiens, UniProt P24941); assay: Inhibition of CDK2/Cyclin E (unknown origin) expressed in sf9 cells using histone H1 as substrate in presence of [gamma33P]-ATP; type: cell-based
[2] = molecular target: Cyclin-dependent kinase 5 (Homo sapiens, UniProt Q00535); assay: Inhibition of CDK5 (unknown origin) using histone H1 as substrate in presence of [gamma33P]-ATP
Chain of Cyclin-dependent kinase 5 (Q00535 whole entry): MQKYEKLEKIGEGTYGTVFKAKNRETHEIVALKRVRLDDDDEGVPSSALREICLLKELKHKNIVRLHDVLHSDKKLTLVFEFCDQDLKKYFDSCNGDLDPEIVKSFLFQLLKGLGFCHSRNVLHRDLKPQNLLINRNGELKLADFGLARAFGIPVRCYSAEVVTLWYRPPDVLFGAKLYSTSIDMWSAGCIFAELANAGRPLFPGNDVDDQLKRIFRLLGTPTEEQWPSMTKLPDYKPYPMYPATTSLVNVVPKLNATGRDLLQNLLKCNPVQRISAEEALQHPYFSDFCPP

[3] = tested on: K562; assay: Cytotoxicity against human K562 cells assessed as reduction in cell viability after 72 hrs by calcein AM staining based fluorescence assay; type: functional; conditions: K562, 72 h
Outline: (§1)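 Cells were grown in DMEM with 10% FBS, penicillin and streptomycin at 37 °C in 5% CO2. Three doses were tested in triplicate for 72 h.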

[4] = tested on: MCF7; assay: Cytotoxicity against human MCF7 cells assessed as reduction in cell viability after 72 hrs by calcein AM staining based fluorescence assay; type: functional; conditions: for IC50: MCF7, 72 h; outline: as §1
[5] = Cytotoxicity against human G361 cells assessed as reduction in cell viability after 72 hrs by calcein AM staining based fluorescence assay; type: functional; conditions: G-361, 72 h; outline: as §1
[6] = (§2) Cytotoxicity against human HCT116 cells assessed as reduction in cell viability after 72 hrs by calcein AM staining based fluorescence assay; type: functional; conditions: HCT-116, 72 h
Outline: (§3)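 Cells were grown in DMEM with 10% FBS, penicillin and streptomycin at 37 °C in 5% CO2. Three doses were tested in triplicate for 72 h. Live cells were read by Calcein AM fluorescence at 485/538 nm.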

[7] = tested on: G-361; assay: Induction of apoptosis in human G361 cells assessed as caspase3 activation using Ac-DEVD-AMC as substrate at IC50 preincubated for 24 hrs followed by substrate addition measured after 3 hrs by fluorescence assay; type: functional, cell-based
[8] = tested on: G-361; assay: Induction of apoptosis in human G361 cells assessed as caspase3 activation using Ac-DEVD-AMC as substrate at 5 times IC50 preincubated for 24 hrs followed by substrate addition measured after 3 hrs by fluorescence assay; type: functional, cell-based
[9] = tested on: G-361; assay: Induction of apoptosis in human G361 cells assessed as caspase7 activation using Ac-DEVD-AMC as substrate at IC50 preincubated for 24 hrs followed by substrate addition measured after 3 hrs by fluorescence assay; type: functional, cell-based
[10] = tested on: G-361; assay: Induction of apoptosis in human G361 cells assessed as caspase7 activation using Ac-DEVD-AMC as substrate at 5 times IC50 preincubated for 24 hrs followed by substrate addition measured after 3 hrs by fluorescence assay; type: functional, cell-based
[11] = molecular target: Cyclin-dependent kinase 2 (Homo sapiens) (UniProt P24941); assay: Inhibition of CDK2 in human G361 cells assessed as reduction in phosphorylation of RNA polymerase 2 at C-terminus at 1 uM incubated for 0.5 to 24 hrs by immunoblotting analysis; type: cell-based; conditions: G-361
Outline: (§4)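 Treated G361 cells were lysed in Laemmli buffer, run on SDS-PAGE and blotted to nitrocellulose. Blots were probed overnight with antibodies to RNA polymerase II phosphorylated at S5 and S2, and to total RNA polymerase II (ARNA-3). Peroxidase secondaries were then applied and signal was detected by ECL with a CCD camera.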

[12] = tested on: MCF7; assay: Cell cycle arrest in BrdU pulse-labelled human MCF7 cells assessed as accumulation at late G2/M phase at 8 to 250 nM after 24 hrs by propidium iodide staining based flow cytometry; type: functional
[13] = tested on: HCT-116; assay: as §2; type: functional; outline: as §3
[14] = tested on: MCF7; assay: Cell cycle arrest in BrdU pulse-labelled human MCF7 cells assessed as decrease in cells at S phase at 8 to 250 nM after 24 hrs by propidium iodide staining based flow cytometry; type: functional
[15] = tested on: MCF7; assay: Cell cycle arrest in BrdU pulse-labelled human MCF7 cells assessed as accumulation at subG1 phase at 8 to 250 nM after 24 hrs by propidium iodide staining based flow cytometry; type: functional
[16] = tested on: MCF7; assay: Cell cycle arrest in BrdU pulse-labelled human MCF7 cells assessed as accumulation at late S phase at 8 to 250 nM after 24 hrs by propidium iodide staining based flow cytometry; type: functional
[17] = molecular target: Cyclin-dependent kinase 2 (Homo sapiens) (UniProt P24941); assay: Inhibition of CDK2 in human G361 cells assessed as reduction in phosphorylation of RNA polymerase 2 at C-terminus at 0.075 to 0.75 uM incubated for 24 hrs by immunoblotting analysis; type: cell-based; conditions: G-361; outline: as §4
[18] = molecular target: Cyclin-dependent kinase 2 (Homo sapiens) (UniProt P24941); assay: Inhibition of CDK2 in human G361 cells assessed as reduction in phosphorylation of RNA polymerase 2 at C-terminus at 0.75 uM incubated for 0.5 to 24 hrs by immunoblotting analysis; type: cell-based; conditions: G-361; outline: as §4
[19] = molecular target: Cyclin-dependent kinase 2 (Homo sapiens) (UniProt P24941); assay: Inhibition of CDK2 in human G361 cells assessed as reduction in phosphorylation of RNA polymerase 2 at C-terminus at 2.4 to 24 uM incubated for 24 hrs by immunoblotting analysis; type: cell-based; conditions: G-361; outline: as §4
[20] = tested on: MCF7; assay: Cell cycle arrest in BrdU pulse-labelled human MCF7 cells assessed as accumulation at subG1 phase at 2500 to 20000 nM after 24 hrs by propidium iodide staining based flow cytometry; type: functional
[21] = tested on: MCF7; assay: Cell cycle arrest in BrdU pulse-labelled human MCF7 cells assessed as accumulation at late S phase at 2500 to 20000 nM after 24 hrs by propidium iodide staining based flow cytometry; type: functional
[22] = tested on: MCF7; assay: Cell cycle arrest in BrdU pulse-labelled human MCF7 cells assessed as accumulation at late G2/M phase at 2500 to 20000 nM after 24 hrs by propidium iodide staining based flow cytometry; type: functional
[23] = tested on: MCF7; assay: Cell cycle arrest in BrdU pulse-labelled human MCF7 cells assessed as decrease in cell at S phase at 2500 to 20000 nM after 24 hrs by propidium iodide staining based flow cytometry; type: functional
[24] = tested on: MCF7; assay: Cell cycle arrest in BrdU pulse-labelled human MCF7 cells assessed as accumulation at subG1 phase at 8 to […] after 24 hrs by propidium iodide staining based flow cytometry; type: functional
[25] = tested on: MCF7; assay: Cell cycle arrest in BrdU pulse-labelled human MCF7 cells assessed as accumulation at late S phase at 8 to […] after 24 hrs by propidium iodide staining based flow cytometry; type: functional
[26] = tested on: MCF7; assay: Cell cycle arrest in BrdU pulse-labelled human MCF7 cells assessed as accumulation at late G2/M phase at 8 to […] after 24 hrs by propidium iodide staining based flow cytometry; type: functional
[27] = tested on: MCF7; assay: Cell cycle arrest in BrdU pulse-labelled human MCF7 cells assessed as decrease in cells at S phase at 8 to […] after 24 hrs by propidium iodide staining based flow cytometry; type: functional
[28] = tested on: MCF7; assay: Cell cycle arrest in BrdU pulse-labelled human MCF7 cells assessed as accumulation at subG1 phase at 500 to 5000 nM after 24 hrs by propidium iodide staining based flow cytometry; type: functional
[29] = tested on: MCF7; assay: Cell cycle arrest in BrdU pulse-labelled human MCF7 cells assessed as decrease in cells at S phase at 500 to 5000 nM after 24 hrs by propidium iodide staining based flow cytometry; type: functional
[30] = tested on: MCF7; assay: Cell cycle arrest in BrdU pulse-labelled human MCF7 cells assessed as accumulation at late G2/M phase at 500 to 5000 nM after 24 hrs by propidium iodide staining based flow cytometry; type: functional
[31] = tested on: MCF7; assay: Cell cycle arrest in BrdU pulse-labelled human MCF7 cells assessed as accumulation at late S phase at 500 to 5000 nM after 24 hrs by propidium iodide staining based flow cytometry; type: functional
[32] = molecular target: Cyclin-dependent kinase 2 (Homo sapiens) (UniProt P24941); assay: Inhibition of CDK2 in human G361 cells assessed as reduction in phosphorylation of RNA polymerase 2 at C-terminus at 1.5 to 15 uM incubated for 24 hrs by immunoblotting analysis; type: cell-based; conditions: G-361; outline: as §4
[33] = molecular target: Cyclin-dependent kinase 2 (Homo sapiens) (UniProt P24941); assay: Inhibition of CDK2 in human G361 cells assessed as reduction in phosphorylation of RNA polymerase 2 at C-terminus at 15 uM incubated for 0.5 to 24 hrs by immunoblotting analysis; type: cell-based; conditions: G-361; outline: as §4

Row | SMILES | IC50 [1] [nM] | IC50 [2] [nM] | IC50 [3] [nM] | IC50 [4] [nM] | IC50 [5] [nM] | IC50 [6] [nM] | other results
1 | CC(C)c1n[nH]c2c(NCc3ccc(-c4ccccn4)cc3)nc(N3CCCCC3CCO)nc12 (configuration not stated) | 24 | 37 | 165 | 133 | 204 | 142 | 
2 | CC(C)c1n[nH]c2c(NCc3ccc(-c4ccccn4)cc3)nc(N3CCNCC3)nc12 | 50 |  | 17 | 21 | 64 | 88 | 
3 | CC(C)c1n[nH]c2c(NCc3ccc(-c4ccccn4)cc3)nc(N3CCN(CCO)CC3)nc12 | 132 |  | 145 | 195 | 181 | 350 | 
4 | CC(C)c1n[nH]c2c(NCc3ccc(-c4ccccn4)cc3)nc(N3CCOCC3)nc12 | 18 |  | 110 | 163 | 197 | 270 | Activity [7]: inactive; Activity [8]: Active; Activity [9]: inactive; Activity [10]: Active; inhibition [11]: Active
5 | CC(C)c1n[nH]c2c(NCc3ccc(-c4ccccn4)cc3)nc(NCC(O)CN)nc12 (configuration not stated) | 51 | 17 | 700 | 310 | 1020 | 781 | Activity [12]: Active; Activity [4]: Dose-dependent effect; Activity [13]: Dose-dependent effect; Activity [14]: Active; Activity [15]: Active; Activity [16]: Active
6 | CC(C)c1n[nH]c2c(NCc3ccc(-c4ccccn4)cc3)nc(S(C)(=O)=O)nc12 | 70 |  | 640 | 460 | 793 | 1140 | 
7 | CC(C)c1n[nH]c2c(NCc3ccc(-c4ccccn4)cc3)nc(NCC(C)(C)O)nc12 | 9 |  | 29 | 24 | 48 | 85 | Activity [7]: Active; Activity [8]: Active; Activity [9]: Active; Activity [10]: Active; inhibition [17]: Active; inhibition [18]: Active
8 | CC[C@H](CO)Nc1nc(NCc2ccccc2)c2[nH]nc(C(C)C)c2n1 |  |  |  |  |  |  | inhibition [19]: Active
9 | CSc1nc(NCc2ccc(-c3ccccn3)cc2)c2[nH]nc(C(C)C)c2n1 | 48 |  | 778 | 819 | 1400 | 2800 | 
10 | CC(C)c1n[nH]c2c(NCc3ccc(-c4ccccn4)cc3)nc(NCCN)nc12 | 18 | 8 | 63 | 62 | 230 | 227 | 
11 | CC(C)c1n[nH]c2c(NCc3ccc(-c4ccccn4)cc3)nc(NCC(O)CO)nc12 (configuration not stated) | 12 | 21 | 47 | 59 | 72 | 87 | 
12 | COc1ccc(CNc2nc(NCc3ccc(-c4ccccn4)cc3)c3[nH]nc(C(C)C)c3n2)cc1 | 1480 |  | 3950 | 5300 | 7490 | 17400 | Activity [4]: Dose-dependent effect; Activity [13]: Dose-dependent effect; Activity [20]: Active; Activity [21]: Active; Activity [22]: Active; Activity [23]: Active
13 | CC[C@H](CO)Nc1nc(NCc2ccc(-c3ccccn3)cc2)c2ncn(C(C)C)c2n1 |  |  | 175 | 160 | 503 | 350 | 
14 | CCC(CO)Nc1nc(NCc2ccc(-c3ccccn3)cc2)c2[nH]nc(C(C)C)c2n1 (configuration not stated) | 54 |  |  | 53 | 67 | 110 | Activity [4]: Dose-dependent effect; Activity [13]: Dose-dependent effect; Activity [24]: Active; Activity [25]: Active; Activity [26]: Active; Activity [27]: Active
15 | CC(C)c1n[nH]c2c(NCc3ccc(-c4ccccn4)cc3)ncnc12 | 197 |  |  |  | 875 | 1240 | Activity [4]: Dose-dependent effect; Activity [13]: Dose-dependent effect; Activity [28]: Active; Activity [29]: Active; Activity [30]: Active; Activity [31]: Active
16 | CC(C)c1n[nH]c2c(NCc3ccc(-c4ccccn4)cc3)nc(N[C@H]3CC[C@H](N)CC3)nc12 | 96 |  | 593 | 474 | 745 | 720 | Activity [7]: Active; Activity [8]: Active; Activity [9]: Active; Activity [10]: Active; inhibition [32]: Active; inhibition [33]: Active
17 | CC(C)c1n[nH]c2c(NCc3ccc(-c4ccccn4)cc3)nc(NCc3ccc(-c4ccccn4)cc3)nc12 | 1450 | 3600 | 2540 | 2380 | 3610 | 7320 | 
18 | CC[C@H](CO)Nc1nc(NCc2ccccc2)c2ncn(C(C)C)c2n1 [SELICICLIB] |  |  |  | 12200 |  | 14400 | 
19 | CC(C)c1n[nH]c2c(NCc3ccc(-c4ccccn4)cc3)nc(N3CCSCC3)nc12 | 61 |  | 589 | 530 | 873 | 940 | 
20 | CC(C)c1n[nH]c2c(NCc3ccc(-c4ccccn4)cc3)nc(NCCO)nc12 | 31 | 49 | 38 | 51 | 39 | 27 | 
21 | CC(C)c1n[nH]c2c(NCc3ccc(-c4ccccn4)cc3)nc(NCCN(C)C)nc12 | 467 |  | 125 | 225 | 640 | 390 | 
22 | CC(C)c1n[nH]c2c(NCc3ccc(-c4ccccn4)cc3)nc(N[C@@H]3CCCC[C@H]3N)nc12 (relative stereo) | 46 | 44 | 175 | 295 | 477 | 427 | 
